Experimental data reported in ChEMBL document CHEMBL2375239, “Improving the immunostimulatory potency of diethanolamine-containing lipid A mimics” (Bioorg Med Chem, 2013).
The source made the active and inactive calls. No cut-off for these calls is given here.

Tests used:
Assay type in all cases: cell-based
Conditions in all cases: THP-1
[1] = molecular target: T1, Toll-like receptor 4/MD-2 (Homo sapiens) (UniProt O00206+Q9Y6Y9); assay: Agonist activity at TLR4/MD-2 receptor complex in human THP1 cells assessed as IL-1beta release at 0.1 uM after 24 hrs by ELISA in presence of lipid IVa in presence of 0.5 uM of lipid IVa
Method in brief: (§1)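 THP-1 cells plated at 0.5 × 10⁶ cells/well in RPMI with 25 ng/mL PMA for 48 h. Adherent cells washed with PBS, held in serum-free RPMI 3 h, then stimulated 24 h with agonist plus increasing lipid IVa (dissolved in DMSO). Supernatant TNF-α and IL-1β measured by ELISA, A450 corrected at 540 nm. Duplicates; mean of two separate experiments.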

[2] = molecular target: T1, Toll-like receptor 4/MD-2 (Homo sapiens); assay: Agonist activity at TLR4/MD-2 receptor complex in human THP1 cells assessed as IL-1beta release at 0.1 uM after 24 hrs by ELISA in presence of lipid IVa in presence of 0.1 uM of lipid IVa; method in brief: as §1
[3] = molecular target: T1, Toll-like receptor 4/MD-2 (Homo sapiens); assay: Agonist activity at TLR4/MD-2 receptor complex in human THP1 cells assessed as IL-6 release at 10 uM after 24 hrs by ELISA
Method in brief: (§2)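 Mimics reconstituted in 20% DMSO/PBS with brief sonication, fresh aliquot per experiment, final DMSO ≤0.5%. THP-1 cells differentiated 48 h with 25 ng/mL PMA, washed, serum-starved 3 h. Stimulated 24 h across 10⁻⁴–10 µM. Supernatant TNF-α, IL-6 or IL-1β read by ELISA (450 nm, 540 nm correction). Duplicates; mean of two experiments.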

[4] = molecular target: T1, Toll-like receptor 4/MD-2 (Homo sapiens); assay: Agonist activity at TLR4/MD-2 receptor complex in human THP1 cells assessed as IL-1beta release at 10^-4 uM after 24 hrs by ELISA; method in brief: as §2
[5] = molecular target: T1, Toll-like receptor 4/MD-2 (Homo sapiens); assay: Agonist activity at TLR4/MD-2 receptor complex in human THP1 cells assessed as TNF-alpha release at 10^-3 uM after 24 hrs by ELISA; method in brief: as §2
[6] = molecular target: T1, Toll-like receptor 4/MD-2 (Homo sapiens); assay: Agonist activity at TLR4/MD-2 receptor complex in human THP1 cells assessed as TNF-alpha release at 10 uM after 24 hrs by ELISA; method in brief: as §2
[7] = molecular target: T1, Toll-like receptor 4/MD-2 (Homo sapiens); assay: Agonist activity at TLR4/MD-2 receptor complex in human THP1 cells assessed as IL-1beta release at 10^-3 uM after 24 hrs by ELISA; method in brief: as §2
[8] = molecular target: T1, Toll-like receptor 4/MD-2 (Homo sapiens); assay: Agonist activity at TLR4/MD-2 receptor complex in human THP1 cells assessed as TNF-alpha release at 0.1 uM to 1 uM after 24 hrs by ELISA; method in brief: as §2
[9] = molecular target: T1, Toll-like receptor 4/MD-2 (Homo sapiens); assay: Agonist activity at TLR4/MD-2 receptor complex in human THP1 cells assessed as TNF-alpha release at 0.1 uM after 24 hrs by ELISA in presence of 0.1 uM of lipid IVa; method in brief: as §1
[10] = molecular target: T1, Toll-like receptor 4/MD-2 (Homo sapiens); assay: Agonist activity at TLR4/MD-2 receptor complex in human THP1 cells assessed as IL-6 release at 0.1 uM to 1 uM after 24 hrs by ELISA; method in brief: as §2
[11] = molecular target: T1, Toll-like receptor 4/MD-2 (Homo sapiens); assay: Agonist activity at TLR4/MD-2 receptor complex in human THP1 cells assessed as IL-1beta release at 10 uM after 24 hrs by ELISA; method in brief: as §2
[12] = molecular target: T1, Toll-like receptor 4/MD-2 (Homo sapiens); assay: Agonist activity at TLR4/MD-2 receptor complex in human THP1 cells assessed as IL-1beta release at 0.001 uM after 24 hrs by ELISA in presence of lipid IVa in presence of 0.1 uM of lipid IVa; method in brief: as §1
[13] = molecular target: T1, Toll-like receptor 4/MD-2 (Homo sapiens); assay: Agonist activity at TLR4/MD-2 receptor complex in human THP1 cells assessed as IL-1beta release at 0.1 uM to 1 uM after 24 hrs by ELISA; method in brief: as §2
[14] = molecular target: T1, Toll-like receptor 4/MD-2 (Homo sapiens); assay: Agonist activity at TLR4/MD-2 receptor complex in human THP1 cells assessed as TNF-alpha release at 0.1 uM after 24 hrs by ELISA in presence of 0.5 uM of lipid IVa; method in brief: as §1
[15] = molecular target: T1, Toll-like receptor 4/MD-2 (Homo sapiens); assay: Agonist activity at TLR4/MD-2 receptor complex in human THP1 cells assessed as TNF-alpha release at 0.001 uM after 24 hrs by ELISA in presence of 0.1 uM of lipid IVa; method in brief: as §1

| Activity [1] | Activity [2] | Activity [3] | Activity [4] | Activity [5] | Activity [6] | Activity [7] | Activity [8] | Activity [9] | Activity [10] | Activity [11] | Activity [12] | Activity [13] | Activity [14] | Activity [15] | Compound |
| --- | --- | --- | --- | --- | --- | --- | --- | --- | --- | --- | --- | --- | --- | --- | --- |
| Active | Active | Active | Active | Active | Active | Active | Active | Active | Active | Active | Active | Active | inactive | Active | CCCCCCCCCCCCCC(=O)O[C@H](CCCCCCCCCCC)CC(=O)N[C@H]1[C@H](OCCN(CC(=O)O)C(=O)C[C@@H](CCCCCCCCCCC)OC(=O)CCCCCCCCCCCCC)O[C@H](CO)[C@@H](OP(=O)(O)O)[C@@H]1OC(=O)C[C@@H](CCCCCCCCCCC)OC(=O)CCCCCCCCCCCCC |
|  |  | Active |  | Active | Active | Active | Active |  | Active | Active |  | Active |  |  | CCCCCCCCCCCCCC(=O)O[C@H](CCCCCCCCCCC)CC(=O)N[C@H]1[C@H](OCCN(CCOP(=O)(O)O)C(=O)C[C@@H](CCCCCCCCCCC)OC(=O)CCCCCCCCCCCCC)O[C@H](CO)[C@@H](OP(=O)(O)O)[C@@H]1OC(=O)C[C@@H](CCCCCCCCCCC)OC(=O)CCCCCCCCCCCCC |
|  |  | Active |  | Active | Active | Active | Active |  | Active | Active |  | Active |  |  | CCCCCCCCCCCCCC(=O)O[C@H](CCCCCCCCCCC)CC(=O)N[C@H]1[C@H](OCCN(CCO)C(=O)C[C@@H](CCCCCCCCCCC)OC(=O)CCCCCCCCCCCCC)O[C@H](CO)[C@@H](OP(=O)(O)O)[C@@H]1OC(=O)C[C@@H](CCCCCCCCCCC)OC(=O)CCCCCCCCCCCCC |
